Test results from ChEMBL document CHEMBL1155892, “Characterization of polyketide metabolites from foliar endophytes of Picea glauca” (J Nat Prod, 2008).
Activity calls are given as the source filed them. The rule behind the calls is not given here.

Tests used:
Choristoneura fumiferana = experiment: Toxicity against Choristoneura fumiferana assessed as reduction in body weight by diet incorporation assay; type: functional, organism-based
Procedure, shortened: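 Spruce budworm diet-incorporation bioassay with disease-free larvae. Extract dissolved in CH2Cl2, mixed into synthetic diet at 400 µg/g, solvent evaporated overnight. Ten second-instar larvae per cup, 3 cups per extract, held at 25 °C, 55% RH, 16 h light/day until fifth instar (about 1 week). Each larva weighed and head capsule width measured. ANOVA with Fisher's LSD; rugulosin positive control, CH2Cl2 negative control.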

Saccharomyces cerevisiae = experiment: Toxicity against Saccharomyces cerevisiae by disc diffusion method; type: functional, organism-based
Procedure, shortened: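 Antifungal screen by disc diffusion. Dried extract, 50 mg dissolved in 1 mL CH2Cl2; 10 µL applied to each small filter disc under aseptic conditions, solvent left to evaporate overnight. Discs placed on malt extract agar plates inoculated with a lawn of yeast, incubated at 25 °C, and inhibition zones measured.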

Hep 3B2 = experiment: Cytotoxicity against human Hep3B cells; type: functional, cell-based

Compound	Activity (Choristoneura fumiferana)	Activity (Saccharomyces cerevisiae)	Activity (Hep 3B2)
CCC[C@@H]1Cc2cc(OC)cc(O)c2C(=O)O1	Active	Active	–
OCCc1ccc(O)cc1	Active	Active	inactive
COC(=O)c1c(OC)cc(OC)cc1C(C)=O	Active	Active	–
CCCCC1=C(C)COC1=O	Active	Active	–
COC(=O)c1c(O)c(C)cc2oc3cccc(O)c3c(=O)c12	Active	Active	–
COc1cc(OC)c2c(c1)C(C)OC2=O (stereo not drawn)	Active	Active	–
C[C@@H]1Cc2c(C=O)ccc(O)c2C(=O)O1	Active	Active	–
C[C@@H]1Cc2cccc(O)c2C(=O)O1	Active	Active	–
COc1cc(OC)c(C(=O)O)c(C(C)=O)c1	Active	Active	–
Cc1ccc(O)c2c1C[C@@H](C)OC2=O	Active	Active	–
COC(=O)c1ccc(O)c2c1C[C@@H](C)OC2=O	Active	Active	–
